# Paper PMC8108540 (Arteriosclerosis, thrombosis, and vascular biology, 2020)
# Where a SMILES comes first, the peptide text is derived from it. The star is where a group is joined. Palmitoyl = CCCCCCCCCCCCCCCC(=O)*
# What was measured:
# [1] = system: RASA3; assay: Thrombin-induced RASA3 membrane localization in human platelets; format: cell-based; conditions: GPR310 1 μM, AZD1283 10 μM, dual, or LY294002 10 μM, 3 nmol/L thrombin
# [2] = system: Rap1; assay: Thrombin-induced Rap1 activation in human platelets; format: cell-based; conditions: GPR310 3 μM, AZD1283 10 μM or dual; 3 nmol/L thrombin, 15 min, gel-purified platelets
# [3] = system: platelet-rich plasma; assay: Thrombin-induced clot retraction in PRP; format: cell-based, human; conditions: 10 or 30 μM inhibitor, 3 nmol/L thrombin, RT, 15 minutes to 4 hours
# How it was run: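 Citrated platelet-rich plasma adjusted to […] and diluted in PBS with red blood cells in glass tubes. CaCl2 added to a final 0.5 mmol/L. Pretreated with 10 or 30 μM test compound, P2Y12 inhibitor or vehicle. Clotting started with 3 or 10 nmol/L thrombin at room temperature. Clots photographed at 0, 5, 10, 15 and 30 min and at 1, 2 and 4 h.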
# [4] = system: human platelets; assay: Platelet aggregation by 12; format: cell-based; conditions: 5, 10 and 20 μmol/L 12(S)-HETE, human PRP
# [5] = target: T1, GPR31 (Homo sapiens, UniProt O00270); assay: 12; format: cell-based; conditions: 100 nmol/L 12(S)-HETE, human platelets, signal at 15 to 120 minutes
# How it was run: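 Gel-purified human platelets pretreated with test compound at graded levels, then activated with 12(S)-HETE. Lysis on ice for 10 min in Tris-HCl pH 7.5 buffer with NP-40, DTT and protease inhibitors, then cleared at 14 000 g. Rap1-GTP pulled down with RalGDS-RBD agarose, 60 min at 4 °C. Detected by 15% SDS-PAGE and anti-Rap1 immunoblot; lysate aliquots used for total Rap1. IC50 from dose response.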
# Target sequence in this assay (O00270 whole entry): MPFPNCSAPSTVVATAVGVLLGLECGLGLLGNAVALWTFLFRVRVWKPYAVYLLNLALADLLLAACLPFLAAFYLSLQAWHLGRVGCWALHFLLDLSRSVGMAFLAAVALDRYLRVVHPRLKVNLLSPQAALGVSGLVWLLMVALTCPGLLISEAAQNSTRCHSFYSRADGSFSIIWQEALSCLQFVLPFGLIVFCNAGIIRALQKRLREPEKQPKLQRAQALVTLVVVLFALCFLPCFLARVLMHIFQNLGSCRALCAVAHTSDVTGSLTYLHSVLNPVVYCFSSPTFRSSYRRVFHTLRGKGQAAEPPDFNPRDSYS
# [6] = target: T1, GPR31; assay: Cre-luciferase activation assay in GPR31-transfected CHO cells; format: cell-based; conditions: 6 hours
# How it was run: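 CHO cells cotransfected by lipofection with Cre-luciferase and GPR31 plasmids, 8 μg each. Cells plated and treated 6 h with 10 μM forskolin with or without 300 nmol/L 12(S)-HETE. Cells then lysed and luciferase activity read as relative light units.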
# Target sequence in this assay (O00270 whole entry, species assumed): as the sequence (O00270 whole entry) above
# [7] = target: T1, GPR31; assay: 12; format: cell-based; conditions: 10 and 20 μM 12(S)-HETE, fura-2-labeled GPR31/CHO cells
# How it was run: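 Human GPR31 transiently transfected into CHO cells. Cells labelled with fura-2 and challenged with 12(S)-HETE; Ca2+ flux followed over time.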
# Target sequence in this assay (O00270 whole entry, species assumed): as the sequence (O00270 whole entry) above
# [8] = system: human platelets; assay: 12; format: cell-based; conditions: 10 μM 12(S)-HETE, fura-2-labeled human platelets
# How it was run: (§1)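 Gel-purified platelets loaded with 2.5 μM fura-2/AM, 30 min at 37 °C. Emission recorded at 510 nm with dual excitation at 340/380 nm. For line 6, platelets preincubated with test compound or vehicle before AYPGKF.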
# [9] = system: p38 MAPK phosphorylation; assay: Immunoblot of 12; format: cell-based, human
# How it was run: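 Gel-purified human platelets incubated in an aggregometer at 37 °C with 12(S)-HETE, with or without 1 or 3 μM test compound, for various times. Solubilised in SDS-PAGE sample buffer and run on 10% SDS-PAGE at equal protein. Immunoblotted for phospho-p38 (Thr180/Tyr182).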
# [10] = system: PAR4; assay: PAR4; format: cell-based, human; conditions: 30 μmol/L ML355, 2 min preincubation, 160 μmol/L AYPGKF, aggregation at 15 min
# [11] = system: human platelets; assay: Collagen-mediated human platelet aggregation; format: cell-based; conditions: 10 μg/mL collagen; 3 μmol/L GPR310 or 30 μmol/L ML355; P<0.001
# [12] = system: PAR1; assay: PAR1; format: cell-based, human
# [13] = system: Rap1; assay: AYPGKF; format: cell-based; conditions: human platelets, peak shifted from 5 to 15 minutes
# [14] = system: IL-8 receptor CXCR1/2; assay: Calcium flux in human neutrophils, IL-8; format: cell-based; conditions: GPR310 6 μM, 50 nmol/L IL-8
# [15] = Pharmacokinetics of sc injected pepducin in mouse plasma; format: in vivo; conditions: CD-1, mouse, 10 mg/kg
# How it was run: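 CD-1 mice given 10 mg/kg test compound subcutaneously in 10% DMSO. Vena cava blood drawn into heparin at 5, 15 and 30 min and 1, 4, 5, 14 and 24 h. Pepducin extracted from plasma and quantified by LC-MS to obtain peak level and terminal elimination.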
# [16] = system: mouse platelets; assay: Ex vivo platelet aggregation after sc dosing; format: in vivo; conditions: mice, 10 mg/kg sc, 4 h; AYPGKF 100 μmol/L or thrombin 10 nmol/L
# [17] = system: PAR4; assay: AYPGKF-mediated calcium flux in human platelets; format: cell-based; conditions: 3 μM GPR310, 160 μM AYPGKF, fura-2-labeled human platelets
# How it was run: as §1
# [18] = target: T2, PAR2 (Homo sapiens, UniProt P55085); assay: Calcium flux, recombinant PAR2, SLIGRL; format: cell-based; conditions: GPR310 6 μM; 100 μM SLIGRL
# T2 sequence (P55085 26-397): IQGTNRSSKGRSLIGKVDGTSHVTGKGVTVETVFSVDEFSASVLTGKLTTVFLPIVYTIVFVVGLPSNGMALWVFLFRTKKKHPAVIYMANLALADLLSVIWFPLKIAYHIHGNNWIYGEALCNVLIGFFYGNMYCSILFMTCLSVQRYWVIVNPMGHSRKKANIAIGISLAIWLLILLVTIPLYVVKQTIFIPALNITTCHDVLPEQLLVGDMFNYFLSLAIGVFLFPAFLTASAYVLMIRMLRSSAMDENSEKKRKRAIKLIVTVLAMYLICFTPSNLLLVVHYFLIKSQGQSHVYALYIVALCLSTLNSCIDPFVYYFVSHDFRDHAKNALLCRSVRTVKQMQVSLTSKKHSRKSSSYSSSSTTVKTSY
# [19] = system: mouse platelets; assay: AYPGKF-induced aggregation and ATP release in mouse PRP; format: cell-based; conditions: 30 μM GPR310 spiked, 100 μM AYPGKF
# How it was run: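 Mouse platelet-rich plasma spiked with test compound, then stimulated with 100 μM AYPGKF. Run at 37 °C with stirring at 900 rpm in a lumi-aggregometer. Aggregation and dense-granule ATP release recorded together; ATP detected with luciferin/luciferase reagent and calibrated against an ATP standard.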
# [20] = target: T3, PAR1 (Homo sapiens, UniProt P25116); assay: Calcium flux in HEK293 recombinant system, SFLLRN; format: cell-based; conditions: GPR310 6 μM, 100 μM SFLLRN
# T3 sequence (P25116 22-425): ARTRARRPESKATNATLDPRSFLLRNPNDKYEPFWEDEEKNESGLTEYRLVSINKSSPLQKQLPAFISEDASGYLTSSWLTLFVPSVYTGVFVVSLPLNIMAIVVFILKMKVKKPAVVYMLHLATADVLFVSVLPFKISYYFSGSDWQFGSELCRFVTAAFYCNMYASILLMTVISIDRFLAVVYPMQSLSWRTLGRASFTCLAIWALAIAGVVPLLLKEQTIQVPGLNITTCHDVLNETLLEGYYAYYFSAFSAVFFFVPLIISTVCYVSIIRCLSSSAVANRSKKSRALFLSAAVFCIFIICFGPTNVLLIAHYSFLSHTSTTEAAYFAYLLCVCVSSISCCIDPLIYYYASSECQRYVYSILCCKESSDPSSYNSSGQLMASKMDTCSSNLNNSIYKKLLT
# [21] = Tail bleeding time; format: in vivo, mouse; conditions: mice, 4 hours after 5 and 10 mg/kg sc, n=10
# How it was run: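 Mice anaesthetised 4 h after subcutaneous test compound or vehicle and kept on a 37 °C homeothermic blanket. Tail transected 5 mm from the tip and immersed at once in 37 °C saline. Time to cessation recorded; cessation counted only once bleeding had stopped for 1 min.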
# [22] = system: ADP receptors; assay: Calcium flux, ADP; format: cell-based, human; conditions: GPR310 6 μM; 20 μM ADP
# [23] = system: pAKT, pERK; assay: Immunoblot of thrombin-induced Akt and ERK phosphorylation in human platelets; format: cell-based; conditions: 1 μM GPR310, 3 nmol/L thrombin, 15 min
# How it was run: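 Gel-purified human platelets pretreated with or without 1 μM test compound, then stimulated with 3 nmol/L thrombin for 15 min. Equal protein resolved on 10% SDS-PAGE and immunoblotted for phospho-AKT and phospho-ERK, with β-actin as loading control.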
# [24] = target: CXCR4 (Homo sapiens, UniProt P61073); assay: Calcium flux in human neutrophils, SDF1α; format: cell-based; conditions: GPR310 6 μM, 100 nmol/L SDF1α
# CXCR4, sequence (P61073 whole entry): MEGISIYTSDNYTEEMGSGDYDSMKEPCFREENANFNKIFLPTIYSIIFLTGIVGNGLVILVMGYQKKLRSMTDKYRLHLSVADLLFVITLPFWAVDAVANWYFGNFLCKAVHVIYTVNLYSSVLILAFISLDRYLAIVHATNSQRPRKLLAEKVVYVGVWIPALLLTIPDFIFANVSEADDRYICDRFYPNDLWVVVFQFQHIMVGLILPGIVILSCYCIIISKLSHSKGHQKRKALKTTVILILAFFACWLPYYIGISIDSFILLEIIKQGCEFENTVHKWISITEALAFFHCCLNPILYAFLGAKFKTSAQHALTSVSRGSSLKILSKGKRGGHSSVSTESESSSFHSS
smiles,measurement,setting,value
"CCOC(=O)c1cc(C#N)c(N2CCC(C(=O)NS(=O)(=O)Cc3ccccc3)CC2)nc1C [AZD1283, reference compound]",suppression of thrombin-induced RASA3 appearance in plasma membrane,[1],complete suppression
same,inhibition of thrombin-induced Rap1 activation,[2],partially suppressed
same,clot retraction time vs vehicle,[3],longer clot retraction times
CCCCC/C=C\C[C@H](O)/C=C/C=C\C/C=C\CCCC(=O)O [12(S)-HETE],activation of platelet aggregation,[4],failed to effectively activate platelet aggregation
same,Rap1-GTP activation,[5],strongly activated
same,inhibition of AC (adenylyl cyclase) activity,"[6]; 300 nmol/L 12(S)-HETE with 10 μM forskolin, not observed in Cre-luci controls",significant inhibition
same,calcium mobilization,[7],low but detectable calcium transients
same,calcium flux,[8],negligible
same,p38 MAPK phosphorylation activation,"[9]; 100 nmol/L 12(S)-HETE, 15 minutes, human platelets",rapidly (15 minutes) activated
"COc1cccc(CNc2ccc(S(=O)(=O)Nc3nc4ccccc4s3)cc2)c1O [ML355, reference compound]",inhibition of PAR4-mediated platelet aggregation,[10],inhibition
same,inhibition of collagen-mediated platelet aggregation,[11],to a similar extent
same,inhibition of PAR1-mediated platelet aggregation,"[12]; 30 μmol/L ML355, 3 μmol/L SFLLRN",considerable inhibition
same,inhibition of PAR1-mediated platelet aggregation,"[12]; 30 μmol/L ML355, 10 μmol/L SFLLRN",but not 10 μmol/L SFLLRN
C=C[C@@]1(C)CC(=O)[C@]2(O)[C@@]3(C)[C@@H](O)CCC(C)(C)[C@@H]3[C@H](O)[C@H](OC(C)=O)[C@@]2(C)O1 [forskolin],induction of cAMP-responsive element-luciferase reporter,"[6]; CHO-K1 cells expressing GPR31 and Cre-luciferase, 10 μM forskolin",10 fold
CCCCCCCCCCCCCCCC(=O)N[C@@H](CCCNC(=N)N)C(=O)N[C@@H](C)C(=O)N[C@@H](CC(C)C)C(=O)N[C@@H](CCC(N)=O)C(=O)N[C@@H](CCCCN)C(=O)N[C@@H](CCCNC(=N)N)C(=O)N[C@@H](CC(C)C)C(=O)N[C@@H](CCCNC(=N)N)C(=O)N[C@@H](CCC(=O)O)C(=O)N1CCC[C@H]1C(=O)N[C@@H](CCC(=O)O)C(=O)N[C@@H](CCCCN)C(=O)N[C@@H](CCC(N)=O)C(=O)N1CCC[C@H]1C(=O)N[C@@H](CCCCN)C(=O)N[C@@H](CC(C)C)C(=O)N[C@@H](CCC(N)=O)C(=O)N[C@@H](CCCNC(=N)N)C(=O)N[C@@H](C)C(=O)N[C@@H](CCC(N)=O)C(=O)N[C@@H](C)C(N)=O [GPR310] (Palmitoyl-RALQKRLREPEKQPKLQRAQA-NH2; C-terminus assumed),inhibition of AYPGKF-induced Rap1-GTP signal,[13],significantly attenuated
same,inhibition of calcium flux (CXCR1/2),[14],did not inhibit
same,suppression of thrombin-induced RASA3 appearance in plasma membrane,[1],complete suppression
same,Tmax,[15],1 h
same,level at time molar at 4 h,[15],3500 nM
same,level at time molar at 14 h,[15],10 nM
same,ex vivo antiplatelet effect at high agonist concentration,[16],reversed
same,suppression of AYPGKF-mediated Ca2+ response,[17],80%
same,inhibition of recombinant PAR2 calcium flux,[18],no detected inhibition
same,inhibition of thrombin-induced Rap1 activation,[2],partially suppressed
same,"inhibition of ATP release, mouse PRP",[19],inhibited
same,"inhibition of platelet aggregation, mouse PRP",[19],inhibited
same,inhibition of PAR1 calcium flux,[20],minimal inhibition
same,tail bleeding time vs vehicle control,[21],no difference
same,clot retraction time vs vehicle,[3],longer clot retraction times
same,inhibition of calcium flux (ADP receptors),[22],did not inhibit
same,inhibition of 12(S)-HETE-induced p38 MAPK phosphorylation,"[9]; 1 to 3 μM GPR310, human platelets",completely attenuated
same,inhibition of thrombin-induced Akt phosphorylation,[23],attenuated
same,inhibition of thrombin-mediated ERK activation,[23],inhibited
same,inhibition of collagen-mediated platelet aggregation,[11],almost completely inhibited
same,inhibition of PAR1-mediated platelet aggregation,"[12]; 10 μmol/L GPR310, 3 μM SFLLRN, gel-purified human platelets",significant inhibition
same,inhibition of PAR1-mediated platelet aggregation,"[12]; 10 μmol/L GPR310, 10 μmol/L SFLLRN, gel-purified human platelets",no significant effect
same,inhibition of calcium flux (CXCR4),[24],did not inhibit
